Measurements: ChEMBL document CHEMBL1154423, “Activity of colistin against heteroresistant Acinetobacter baumannii and emergence of resistance in an in vitro pharmacokinetic/pharmacodynamic model” (Antimicrob Agents Chemother, 2007)

Experiments:
[1] = Cmax in in vitro PK/PD model at loading dose of 0.45 mg and maintenance dose of 0.39 mg dosed at 12 hrs intervals; type: ADME, organism-based; set-up: dose 0.45 mg
[2] = Cmax in in vitro PK/PD model at loading dose of 0.30 mg and maintenance dose of 0.23 mg dosed at 8 hrs intervals; type: ADME, organism-based; set-up: dose 0.3 mg
[3] = Cmax in in vitro PK/PD model at loading dose of 0.90 mg and maintenance dose of 0.89 mg dosed at 24 hrs intervals; type: ADME, organism-based; set-up: dose 0.9 mg
[4] = test system: Acinetobacter baumannii; test: Antibacterial activity against Acinetobacter baumannii ATCC 19606 assessed as AUBC (0 to 72 hrs) normalized to log10CFU/ml in in vitro PK/PD model at continuous maintenance dose of 4.5 ug/ml; type: functional, organism-based
Method in brief: (§1)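 One-compartment in vitro PK/PD model at 37°C. Cation-adjusted Mueller-Hinton broth was pumped from a reservoir into the central compartment, with an early-log-phase inoculum of about 10^6 CFU/ml. Colistin sulfate simulated human colistin PK. Intermittent regimens were dosed into the central compartment; for the continuous regimen, colistin was spiked into the reservoir broth. Viable counts were by spiral plating over 0–72 h, AUBC0-72 normalized to log10 CFU/ml at t=0, n=3.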

[5] = test system: Acinetobacter baumannii; test: Antibacterial activity against Acinetobacter baumannii ATCC 19606 assessed as AUBC (0 to 72 hrs) normalized to log10CFU/ml in in vitro PK/PD model at loading dose of 0.90 mg and maintenance dose of 0.89 mg dosed at 24 hrs intervals; type: functional, organism-based; method in brief: as §1
[6] = test system: Acinetobacter baumannii; test: Antibacterial activity against Acinetobacter baumannii isolate 6 assessed as AUBC (0 to 72 hrs) normalized to log10CFU/ml in in vitro PK/PD model at loading dose of 0.30 mg and maintenance dose of 0.23 mg dosed at 8 hrs intervals; type: functional, organism-based; method in brief: as §1
[7] = test system: Acinetobacter baumannii; test: Antimicrobial activity against Ceftazidime resistant Acinetobacter baumannii isolate 6; type: functional, organism-based
[8] = test system: Acinetobacter baumannii; test: Antibacterial activity against Acinetobacter baumannii ATCC 19606 assessed as AUBC (0 to 72 hrs) normalized to log10CFU/ml in in vitro PK/PD model at loading dose of 0.30 mg and maintenance dose of 0.23 mg dosed at 8 hrs intervals; type: functional, organism-based; method in brief: as §1
[9] = test system: Acinetobacter baumannii; test: Antimicrobial activity against gentamicin and ciprofloxacin resistant Acinetobacter baumannii ATCC 19606; type: functional, organism-based
[10] = test system: Acinetobacter baumannii; test: Antibacterial activity against Acinetobacter baumannii isolate 6 assessed as AUBC (0 to 72 hrs) normalized to log10CFU/ml in in vitro PK/PD model at continuous maintenance dose of 4.5 ug/ml; type: functional, organism-based; method in brief: as §1
[11] = test system: Acinetobacter baumannii; test: Antibacterial activity against Acinetobacter baumannii isolate 6 assessed as AUBC (0 to 72 hrs) normalized to log10CFU/ml in in vitro PK/PD model at loading dose of 0.45 mg and maintenance dose of 0.39 mg dosed at 12 hrs intervals; type: functional, organism-based; method in brief: as §1
[12] = test system: Acinetobacter baumannii; test: Antibacterial activity against Acinetobacter baumannii isolate 6 assessed as AUBC (0 to 72 hrs) normalized to log10CFU/ml in in vitro PK/PD model at loading dose of 0.90 mg and maintenance dose of 0.89 mg dosed at 24 hrs intervals; type: functional, organism-based; method in brief: as §1
[13] = test system: Acinetobacter baumannii; test: Antibacterial activity against Acinetobacter baumannii ATCC 19606 assessed as AUBC (0 to 72 hrs) normalized to log10CFU/ml in in vitro PK/PD model at loading dose of 0.45 mg and maintenance dose of 0.39 mg dosed at 12 hrs intervals; type: functional, organism-based; method in brief: as §1

Row | Sequence | Cmax [1] | Cmax [2] | Cmax [3] | AUBC [4] | AUBC [5] | AUBC [6] | MIC [7] | AUBC [8] | MIC [9] | AUBC [10] | AUBC [11] | AUBC [12] | AUBC [13]
1 | COLISTIN [listing 1 of 2 here] | 4500 ng/mL | 3000 ng/mL | 9000 ng/mL | – | – | – | – | – | – | – | – | – | –
2 | COLISTIN [listing 2 of 2 here] | – | – | – | 72.7 log10CFU/ml | 67 log10CFU/ml | 68 log10CFU/ml | 1 µg/mL | 68.5 log10CFU/ml | 1 µg/mL | 65.6 log10CFU/ml | 64.9 log10CFU/ml | 58.5 log10CFU/ml | 68.5 log10CFU/ml
